Reference: ChEMBL document CHEMBL1135968, “The effect of a phosphodiester linking group on albumin binding, blood half-life, and relaxivity of intravascular diethylenetriaminepentaacetato aquo gadolinium(III) MRI contrast agents” (J Med Chem, 2002)

Assays:
[1] = Area under concentration versus time curve, 0-30 min; format: ADME; parameters: time < 0.5 hr; details: 0.5 h
Procedure, shortened: (§1)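 Unanesthetized male Sprague-Dawley rats (150-250 g, n = 2-5) received 153Gd-labeled chelate via tail vein catheter at 0.1 mmol/kg. Plasma was separated from heparinized blood and Gd was measured by ICP. Concentration-time data were fitted biexponentially. Elimination half-life = 0.693/β and Vd = dose/B. AUC 0-30 min was computed per animal by the trapezoidal rule. Values are mean ± 1 SD.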

[2] = Area under plasma 1/T1 versus time curve, 0-30 min; format: ADME, cell-free; parameters: concentration or dose not given beside the values
Procedure, shortened: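 Male Sprague-Dawley rats (150-250 g, n = 2-5, unanesthetized) were given 0.1 mmol/kg 153Gd chelate i.v. by tail vein catheter. Plasma water T1 was measured on a Minispec in triplicate, and plasma Δ1/T1 was followed over time. AUC 0-30 min was calculated per animal by the trapezoidal rule. Values are mean ± 1 SD.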

Albumin [3] = target: T1, Albumin (Homo sapiens, UniProt P02768); experiment: Observed relaxivity bound to human serum albumin (4.5%)
T1 sequence (P02768 whole entry): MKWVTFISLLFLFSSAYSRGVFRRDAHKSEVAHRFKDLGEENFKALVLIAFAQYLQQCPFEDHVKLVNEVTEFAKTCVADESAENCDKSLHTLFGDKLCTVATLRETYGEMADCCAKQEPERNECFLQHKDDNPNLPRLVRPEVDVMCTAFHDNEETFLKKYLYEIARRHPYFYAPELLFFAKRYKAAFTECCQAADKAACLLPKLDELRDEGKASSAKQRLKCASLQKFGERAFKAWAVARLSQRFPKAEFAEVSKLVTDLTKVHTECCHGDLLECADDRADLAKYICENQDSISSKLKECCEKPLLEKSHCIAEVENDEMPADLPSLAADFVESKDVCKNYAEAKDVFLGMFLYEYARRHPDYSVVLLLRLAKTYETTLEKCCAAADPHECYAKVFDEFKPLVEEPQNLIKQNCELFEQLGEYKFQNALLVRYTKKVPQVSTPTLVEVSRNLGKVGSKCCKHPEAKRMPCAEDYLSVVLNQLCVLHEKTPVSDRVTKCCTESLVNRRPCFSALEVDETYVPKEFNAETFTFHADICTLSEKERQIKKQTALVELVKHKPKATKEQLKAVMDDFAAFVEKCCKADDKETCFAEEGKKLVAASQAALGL
Procedure, shortened: (§2)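 T1 was read at 20 MHz (0.47 T) and 37 °C, in triplicate, with recycle delay 5× T1. Five sequential additions of 1–10 mM chelate were titrated into PBS (10 mM phosphate, 150 mM NaCl, pH 7.4) or into 4.5% HSA (fraction V) in PBS. r1 was taken from the titration.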

Rattus norvegicus [4] = species on record: Rattus norvegicus; experiment: Elimination of half-life in rat; format: ADME, organism-based; details: in vivo; procedure, shortened: as §1
[5] = Relaxivity, measured in phosphate buffer saline (PBS); format: ADME; procedure, shortened: as §2
Rattus norvegicus [6] = species on record: Rattus norvegicus; experiment: Volume of distribution, steady state in rat; format: ADME, organism-based; details: in vivo; procedure, shortened: as §1
Rattus norvegicus [7] = species on record: Rattus norvegicus; experiment: Percent of biliary excretion measured in 24 hr in rat; format: ADME, organism-based, Bile; details: in vivo
Procedure, shortened: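 Rats were dosed i.v. at 0.1 mmol/kg with 153Gd-labeled chelate (male Sprague-Dawley, 150-250 g) and housed in metabolic cages to collect urine and feces. They were sacrificed at 24 h. Tissues and excreta were gamma counted, and % injected dose = sample CPM / injected CPM × 100.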

Albumin [8] = target: T1, Albumin; experiment: Percentage of compound (0.1 mM) bound to human serum albumin (4.5%); details: 100 µM
Procedure, shortened: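 Ultrafiltration, in duplicate. 153Gd-labeled chelate was added to 4.5% HSA to 0.1 mM total Gd. An aliquot was counted, and 400 μL was centrifuged through a 5000 NMWL filter at room temperature (22 ± 1 °C). The unbound fraction came from filtrate counts.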

## Bis-[N-methyl-D-glucamine]-{(2-(octyldiethylenetriamine)diethylenetriaminepentaacetato)(aquo)-gadolinium (III)}
[1]
  AUC conc: 51 µM·h
[2]
  AUC 1/T1: 69.7 s-1 min
Albumin [3]
  Observed relaxivity: 20.7 mM⁻¹ s⁻¹
Rattus norvegicus [4]
  T1/2 beta: 6.2 min
[5]
  Relaxivity: 5.9 mM⁻¹ s⁻¹
Rattus norvegicus [6]
  Vdss: 0.62 L/kg
Rattus norvegicus [7]
  Excretion: 66.9%
Albumin [8]
  Bound: 44%

## DIETHYLENETRIAMINEPENTAACETATO AQUO GADOLINIUM (III)
[1]
  AUC conc: 104 µM·h
[2]
  AUC 1/T1: 46.4 s-1 min
Albumin [3]
  Observed relaxivity: 4.6 mM⁻¹ s⁻¹
Rattus norvegicus [4]
  T1/2 beta: 15.4 min
[5]
  Relaxivity: 4.6 mM⁻¹ s⁻¹
Rattus norvegicus [6]
  Vdss: 0.28 L/kg
Rattus norvegicus [7]
  Excretion: 6.3%
Albumin [8]
  Bound: 0%

## Tris-[N-methyl-D-glucamine]-{(2-(R)-[(2-(1-naphthyl)-ethyl)phosphonooxymethyl]diethylenetriaminepentaacetato)(aquo)-gadolinium (III)}
[1]
  AUC conc: 92.8 µM·h
[2]
  AUC 1/T1: 94.2 s-1 min
Albumin [3]
  Observed relaxivity: 19.5 mM⁻¹ s⁻¹
Rattus norvegicus [4]
  T1/2 beta: 14.3 min
[5]
  Relaxivity: 6 mM⁻¹ s⁻¹
Rattus norvegicus [6]
  Vdss: 0.32 L/kg
Rattus norvegicus [7]
  Excretion: 17%
Albumin [8]
  Bound: 40%

## Bis-[N-methyl-D-glucamine]-{(2-((2-naphthyl)methyl)-diethylenetriaminepentaacetato)(aquo)-gadolinium (III)}
[1]
  AUC conc: 43 µM·h
[2]
  AUC 1/T1: 40.1 s-1 min
Albumin [3]
  Observed relaxivity: 16.3 mM⁻¹ s⁻¹
Rattus norvegicus [4]
  T1/2 beta: 6.8 min
[5]
  Relaxivity: 5.5 mM⁻¹ s⁻¹
Rattus norvegicus [6]
  Vdss: 0.44 L/kg
Rattus norvegicus [7]
  Excretion: 64.3%
Albumin [8]
  Bound: 30%

## Trisodium-{(2-(R)-[(4,4-diphenylcyclohexyl)phosphonooxymethyl]diethylenetriaminepentaacetato)(aquo)-gadolinium (III)}
[1]
  AUC conc: 156 µM·h
[2]
  AUC 1/T1: 285 s-1 min
Albumin [3]
  Observed relaxivity: 42 mM⁻¹ s⁻¹
Rattus norvegicus [4]
  T1/2 beta: 23.1 min
[5]
  Relaxivity: 6.6 mM⁻¹ s⁻¹
Rattus norvegicus [6]
  Vdss: 0.24 L/kg
Rattus norvegicus [7]
  Excretion: 15.8%
Albumin [8]
  Bound: 88%

## Tris-[N-methyl-D-glucamine]-{(2-(R)-[octylphosphonooxymethyl]diethylenetriaminepentaacetato)(aquo)-gadolinium (III)}
[1]
  AUC conc: 99.3 µM·h
[2]
  AUC 1/T1: 150 s-1 min
Rattus norvegicus [4]
  T1/2 beta: 14.3 min
[5]
  Relaxivity: 6.1 mM⁻¹ s⁻¹
Rattus norvegicus [6]
  Vdss: 0.31 L/kg
Rattus norvegicus [7]
  Excretion: 17.7%
Albumin [8]
  Bound: 54%
